# Activity calls are given as the source filed them.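 Rule for the calls, unless noted: active = GFP response above 150% of the DMSO level; inconclusive = fewer than 70 events counted for a yeast strain; inactive = the rest.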
# Legend:
# [1] = RPL19A-GFP modulators, yeast TOR pathway, confirmation, cell-based, S. cerevisiae, flow cytometry, cherry picks, mother/daughter gates (AID 2270;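 active = GFP response below 50% of the DMSO control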); conditions: S. cerevisiae RPL19A-GFP strain, 3 h, at 10 µM, stronger effect = lower value, 100 = same GFP as DMSO wells
# [2] = LAP4-GFP expression modulators in yeast, confirmation, cell-based, cherry picks, flow cytometry, mother/daughter gates (AID 2271;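 active = GFP response above 150% of the DMSO control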;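 note: ratio of sample to DMSO plate mean so 100% equals DMSO level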); conditions: S. cerevisiae LAP4-GFP strain, 3 h, at 10 µM, stronger effect = higher value, 100 means same as DMSO control
# Summary of the method: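 Measured by: GFP by flow cytometry. Test system: GFP-fusion yeast strain. Input: yeast cells seeded at OD600 of 0.2. Timing: 30 °C, 3 h compound incubation, rotating. Buffer or medium: synthetic complete medium for yeast. Benchmarks: DMSO-only negative wells, rapamycin 400 ng/mL positive wells. Compound: 10 µM single dose.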
# [3] = modulators of MEP2-GFP levels in yeast, confirmation, S. cerevisiae, flow cytometry GFP, cherry picks (AID 2272;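 active = GFP response above 150% of the DMSO control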;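 note: ratio of well signal to plate DMSO mean so 100% equals DMSO level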); conditions: S. cerevisiae MEP2-GFP strain, 3 h, at 10 µM, stronger effect = higher value
# [4] = AGP1-GFP expression modulators, hit retest, confirmation, cell-based, flow cytometry, S. cerevisiae, cherry picks (AID 2273);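 note: median GFP channel fluorescence over the whole cell population gate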; conditions: S. cerevisiae AGP1-GFP strain, 3 h, at 10 µM
# [5] = modulators of CIT2-GFP expression in yeast, confirmation, S. cerevisiae, GFP fusion, cherry picks, mother/daughter gates (AID 2274); conditions: S. cerevisiae CIT2-GFP strain, flow cytometry, 3 h, at 10 µM, stronger effect = higher value
# [6] = measured here: daughter cell gate
# [7] = measured here: mother cell gate
# [8] = measured here: daughter cell gate response
# [9] = measured here: mother cell gate response
Structure (SMILES),GFP response vs DMSO [1],"GFP response vs DMSO [1, 6] [%]","GFP response vs DMSO [1, 7] [%]",GFP response relative to DMSO [2],"GFP response relative to DMSO [2, 8] [%]","GFP response relative to DMSO [2, 9] [%]",GFP response vs DMSO [3],"GFP response, % of DMSO [4]","GFP response, % of DMSO [5]","GFP response, % of DMSO [5, 6] [%]","GFP response, % of DMSO [5, 7] [%]"
CCCCN(CC)S(=O)(=O)c1ccc(C(=O)Nc2nnc(-c3ccccc3Cl)o2)cc1,98.8% (inactive),99.1,98.5,97.9% (inactive),99.2,98.3,109% (inactive),92.7% (inactive),98.3% (inactive),99.1,98.5
Cc1cccn2c(=O)c(/C=C(\C#N)C(=O)NCc3ccccc3)c(N3CCC(C(N)=O)CC3)nc12,98.7% (inactive),99,97.5,101% (inactive),102,101,101% (inactive),104% (inactive),101% (inactive),103,103
O=[N+]([O-])c1ccc(Cl)cc1Sc1ccccn1,105% (inactive),108,104,94.1% (inactive),96,91.3,112% (inactive),102% (inactive),111% (inactive),110,108
O=C1c2ccsc2SCCN1Cc1cccc(F)c1,96% (inactive),95.7,96.8,103% (inactive),102,104,92.6% (inactive),89.9% (inactive),87.2% (inactive),90.2,84.6
CCOC(=O)c1ccc(N=Cc2nc(-c3ccccc3)oc2OC(C)=O)cc1,104% (inactive),105,101,154% (active),138,170,96.8% (inactive),92.2% (inactive),93% (inactive),93.8,89.5
O=[N+]([O-])c1cccc(/C=N/Nc2ncc(Br)cn2)c1,90.9% (inactive),88.5,90.6,129% (inactive),121,132,128% (inactive),137% (inactive),86.1% (inactive),86.9,83.7
COc1cc(NC(=O)c2cccc(C)c2)ccc1NC(=O)c1cc2ccccc2o1,102% (inactive),103,102,103% (inactive),102,103,99% (inactive),104% (inactive),103% (inactive),106,103
C/C(=N\NC(=O)c1nonc1N)c1cccs1,98.2% (inactive),98.8,98.1,102% (inactive),99.3,100,99.5% (inactive),94.5% (inactive),99.3% (inactive),98.3,98
Cc1ccc(/C=C2\SC(=S)N(CC3CCCO3)C2=O)o1 (stereo not given),93.8% (inactive),94.2,93.5,189% (active),167,194,143% (inactive),100% (inactive),98.6% (inactive),97.6,98.2
CCCN(CCC)S(=O)(=O)c1ccc(C(=O)Nc2nnc(-c3cc(OC)cc(OC)c3)o2)cc1,98.2% (inactive),99.4,99,91.5% (inactive),91.2,91.9,102% (inactive),93.9% (inactive),101% (inactive),101,101
Cc1ccc(S(=O)(=O)N(Cc2ccccc2)Cc2ccco2)cc1,102% (inactive),103,104,87.8% (inactive),87.9,90.1,97.8% (inactive),97.8% (inactive),106% (inactive),105,104
O=C(c1ccc(OCC2CCCO2)cc1)N1CCN(c2ccccc2)CC1 (stereo not given),98.7% (inactive),98.4,98.4,104% (inactive),102,105,103% (inactive),102% (inactive),100% (inactive),101,100
COC(=O)c1ccc(Cn2cc(/C=C\[N+](=O)[O-])c3ccccc32)o1,103% (inactive),104,102,122% (inactive),115,127,106% (inactive),98.2% (inactive),96.4% (inactive),100,92.1
CCOC(=O)c1cc(S(=O)(=O)N2CCN(C(=O)OCC)CC2)cn1C,101% (inactive),99,101,105% (inactive),100,107,107% (inactive),95.7% (inactive),100% (inactive),99.7,102
Cc1nn(C)cc1C(C)NC(=O)c1cc(COc2ccc(F)c(F)c2)on1 (stereo not given),101% (inactive),100,102,93.8% (inactive),94.1,96.2,100% (inactive),93.7% (inactive),97.8% (inactive),98.1,97.7

# — PubChem BioAssay
